Calls of active or inactive are those of the source.
Tests used:
Assay type in all cases: functional, cell-based
MES-SA [1] = experiment: Cytotoxicity against human MES-SA cells assessed as inhibition of cell proliferation incubated for 72 hrs by MTT assay
Method in brief: (§1)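 Cells were seeded (10000/well for A2780, 5000/well for MES-SA/Dx5 and KB-3-1/V1) and left to attach 12 h, then exposed to compound for 72 h. Medium was removed, and MTT (0.83 mg/mL) was added for 1 h at 37 °C. Cells were lysed in DMSO and absorbance read at 540 nm. Signal was corrected for unstained lysate background, normalized to untreated cells, and IC50 taken from a sigmoidal dose-response fit.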

MES-SA/Dx5 [2] = experiment: Cytotoxicity against human MES-SA/DX5 cells assessed as inhibition of cell proliferation incubated for 72 hrs by MTT assay; method in brief: as §1
KB 3-1 [3] = experiment: Cytotoxicity against human KB-3-1 cells assessed as inhibition of cell proliferation incubated for 72 hrs by MTT assay; method in brief: as §1
KB-V1 [4] = experiment: Cytotoxicity against human KB-V1 cells assessed as inhibition of cell proliferation incubated for 72 hrs by MTT assay; method in brief: as §1
MES-SA [5] = experiment: Cytotoxicity against human MES-SA cells assessed as inhibition of cell proliferation at >=50 uM incubated for 72 hrs by MTT assay; conditions: dose microM >=50, time 72.0 hrs; method in brief: as §1
MES-SA/Dx5 [6] = experiment: Cytotoxicity against human MES-SA/DX5 cells assessed as inhibition of cell proliferation at >=50 uM incubated for 72 hrs by MTT assay; conditions: dose microM >=50, time 72.0 hrs; method in brief: as §1
KB 3-1 [7] = experiment: Cytotoxicity against human KB-3-1 cells assessed as inhibition of cell proliferation at >=50 uM incubated for 72 hrs by MTT assay; conditions: dose microM >=50, time 72.0 hrs; method in brief: as §1
KB-V1 [8] = experiment: Cytotoxicity against human KB-V1 cells assessed as inhibition of cell proliferation at >=50 uM incubated for 72 hrs by MTT assay; conditions: dose microM >=50, time 72.0 hrs; method in brief: as §1
MES-SA [9] = experiment: Cytotoxicity against human MES-SA cells assessed as inhibition of cell proliferation at <50 uM incubated for 72 hrs by MTT assay; conditions: dose microM <50, time 72.0 hrs; method in brief: as §1
MES-SA/Dx5 [10] = experiment: Cytotoxicity against human MES-SA/DX5 cells assessed as inhibition of cell proliferation at <50 uM incubated for 72 hrs by MTT assay; conditions: dose microM <50, time 72.0 hrs; method in brief: as §1

COc1ccc(NC(=S)NNc2nc3ccccc3s2)cc1
inactive: pIC50 (MES-SA [1]) | pIC50 (MES-SA/Dx5 [2]) | pIC50 (KB 3-1 [3]) | pIC50 (KB-V1 [4]) | Activity (MES-SA [5]) | Activity (MES-SA/Dx5 [6]) | Activity (KB 3-1 [7]) | Activity (KB-V1 [8])

COc1ccc(NC(=S)NNC(=S)Nc2ccc(OC)cc2)cc1
inactive: pIC50 (MES-SA [1]) | pIC50 (MES-SA/Dx5 [2]) | Activity (MES-SA [9]) | Activity (MES-SA/Dx5 [10])

From ChEMBL document CHEMBL4715714, “Design, synthesis and biological evaluation of thiosemicarbazones, hydrazinobenzothiazoles and arylhydrazones as anticancer agents with a potential to overcome multidrug resistance” (Eur J Med Chem, 2016)
